Test results taken from ChEMBL document CHEMBL1158485, “Inhibition of glyoxalase I: the first low-nanomolar tight-binding inhibitors” (J Med Chem, 2009).

Columns and labels:
Glyoxalase I = molecular target: T1, Glyoxalase I (Saccharomyces cerevisiae S288c, UniProt P50107); experiment: Inhibition of yeast glyoxalase 1
T1 sequence (P50107 whole entry): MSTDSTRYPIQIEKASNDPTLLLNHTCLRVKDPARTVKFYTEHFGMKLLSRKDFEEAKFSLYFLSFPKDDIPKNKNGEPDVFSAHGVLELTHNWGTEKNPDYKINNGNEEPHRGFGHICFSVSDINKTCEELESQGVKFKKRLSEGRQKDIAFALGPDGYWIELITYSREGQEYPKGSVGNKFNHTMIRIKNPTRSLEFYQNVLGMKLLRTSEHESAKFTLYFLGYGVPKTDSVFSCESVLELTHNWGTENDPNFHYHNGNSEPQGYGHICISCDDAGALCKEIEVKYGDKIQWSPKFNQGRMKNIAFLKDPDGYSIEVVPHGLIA
Procedure, shortened: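 Yeast glyoxalase I run at 30 °C in 0.05 M phosphate buffer pH 6.6 with 0.1% BSA. Methylglyoxal (distilled, resin-treated, standardized) was present at up to 6.0 mM and fresh GSH at up to 1.3 mM. Inhibitor solutions were aqueous, adjusted to pH 6.6. Mixtures equilibrated for 6 min, then the initial rate was read as the A240 rise.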

[1] = Stability in presence of equine kidney gamma-glutamyltranspeptidase at pH 8.4 by TLC; format: ADME
Procedure, shortened: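 Inhibitor at 10 mM stock in 200 mM 2-amino-2-methyl-1,3-propanediol buffer, incubated at 37 °C with equine kidney γ-GT (0.54 mg/100 μL stock) plus Gly-Gly acceptor (40 mM stock). Breakdown was followed by TLC with UV, iodine and fluorescamine detection.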

Row | Ki (Glyoxalase I) | Stability [1] | SMILES
1 | 32.6 nM | Stable | N[C@@H](CNC(=O)N[C@@H](CCC(=O)N(O)c1ccc(Br)cc1)C(=O)NCC(=O)O)C(=O)O
2 | 6280 nM |  | N[C@@H](CCC(=O)N[C@@H](CSCc1ccc(Br)cc1)C(=O)NCC(=O)O)C(=O)O
3 | 6.17 nM | Unstable | N[C@@H](CCC(=O)N[C@@H](CCC(=O)N(O)c1ccc(Br)cc1)C(=O)NCC(=O)O)C(=O)O.O=C(O)C(F)(F)F
4 | 12800 nM |  | N[C@@H](CNC(=O)N[C@@H](CSCc1ccc(Br)cc1)C(=O)NCC(=O)O)C(=O)O
5 | 123 nM | Stable | N[C@@H](CCC(=O)N[C@@H](CCN(O)C(=O)c1ccc(Br)cc1)C(=O)NCC(=O)O)C(=O)O.O=C(O)C(F)(F)F
6 | 1660 nM | Stable | N[C@@H](CCC(=O)N[C@H](CCC(=O)N(O)c1ccc(Br)cc1)C(=O)NCC(=O)O)C(=O)O.O=C(O)C(F)(F)F
